Source: PubChem
CHOP UPR activ – activators of apoptotic arm of unfolded protein response (CHOP); CHO-CHOP luciferase reporter, UPR activation, luminescence; percent of tunicamycin response over DMSO baseline; activation, % at 10 µM; hit rate 0.34% among 330,000;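 active = at 10 µM dose, activation of 40% or more, normalized to positive control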;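 note: 100% = tunicamycin at 10 µg/mL and 0% = DMSO alone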
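Test system: CHO CHOP reporter cells. Input: 500 CHO-CHOP cells per well. Medium: F12 with 10% FBS. Technique: luciferase luminescence. Measure: percent activation relative to tunicamycin control. Dosing: 10 µM compound, 0.5% DMSO. Timing: 16-18 h cell attachment, then 6 h compound exposure, 37 °C.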
UBC13 polyUb – inhibitors of human UBC13 polyubiquitin chain formation; P61088; TR-FRET; inhibition, % at 20 µM; hit rate 0.47% among 330,000; in the data active = inhibition above about 45%, passing the limit was not always enough
Target sequence (P61088 whole entry, looked up): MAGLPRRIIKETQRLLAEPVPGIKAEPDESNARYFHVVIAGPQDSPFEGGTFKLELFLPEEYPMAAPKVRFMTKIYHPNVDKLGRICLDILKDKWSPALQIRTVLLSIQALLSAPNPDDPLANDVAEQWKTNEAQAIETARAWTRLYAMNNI
Mdm2-MdmX inh – disrupts the human Mdm2-MdmX interaction | O15151+Q00987 | SaOS-2 split-luciferase Mdm2/MdmX complementation, luminescence | inhibition, % at 8 µM | hit rate 3% among 330,000;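 active = inhibition of at least 50% at 8 µM in the primary screen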
Apaf1 inhib – blocks human Apaf-1 apoptosome activity; O14727; reconstituted apoptosome caspase-3 activity, DEVD-Rh110 fluorescence; inhibition, % at 20 µM; hit rate 0.71% among 330,000; AID 489030; active = inhibition of at least 40% at 20 µM;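 note: plate controls were DMSO wells for no effect and DEVD-CHO caspase inhibitor wells for full effect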
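System – cell-free apoptosome with Apaf-1, procaspase-3 and caspase-9 · Buffer or medium – pH 7.5 Hepes buffer with CHAPS, BSA, DTT · Also added – cytochrome c with DEVD-Rh110 · Times – 30 min compound preincubation, 50 min activation, room temperature · Technique – Rh110 fluorescence intensity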
XBP1 UPR activ – adaptive UPR (XBP1) activation; AID 463104; hit rate 0.33% among 330,000; activation, % at 20 µM; CHO-XBP1 luciferase reporter, IRE1-XBP1 UPR activation, luminescence; percent of tunicamycin response, DMSO as zero;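 active = versus positive control, 20 µM dose yields 30% or more activation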;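 note: 100% = tunicamycin at 10 µg/mL and 0% = DMSO only wells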
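Assay system: IRE1-XBP1 luciferase reporter CHO line. Input: 1000 cells/well. Buffer or medium: F12 with 10% serum. Doses: 20 µM, 1% DMSO. Times: overnight seeding at 37 °C, 6 h compound treatment at 37 °C. Technique: Steady-Glo luciferase glow luminescence, 10 min after reagent addition.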
Mdm2-MdmX conf – human Mdm2/MdmX binding inhibition, confirmed; shares compounds with Mdm2-MdmX inh; luminescent assay; inhibition, % at 8 µM; hit rate 55% among 10,000; AID 489028; in the data active = inhibition above about 40%
Full FLuc ctr – full-length luciferase inhibition in Mdm2/MdmX counter-screen. shares compounds with Mdm2-MdmX inh. SaOS-2 full-length luciferase counterscreen, luminescence. inhibition, % at 8 µM. hit rate 77% among 6,200;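 active = mean inhibition at 8 µM reaching about 37%, which flags the compound as non-specific, limit read from the data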;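 note: p53-null SaOS-2 cells with luciferase driven by a doxycycline-inducible promoter; compound on cells about two nights before reading with doxycycline added after day one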
* hit, by the source's call; · = not tested or not shown. Hits are enriched below; roughly 4.1% of the tested compounds scored in any of these assays.

SMILES	CHOP UPR activ	UBC13 polyUb	Mdm2-MdmX inh	Apaf1 inhib	XBP1 UPR activ	Mdm2-MdmX conf	Full FLuc ctr
Cc1ccc(NC(=O)CSC2=C(C#N)C(c3ccco3)C3=C(CC(C)(C)CC3=O)N2)cc1 (stereo unspecified)	-1	5	51*	15	-2	20	·
C(=N\Nc1nc(Nc2ccccc2)nc(N2CCOCC2)n1)/c1c[nH]c2ccccc12	30	-7	52*	15	14	34	·
O=c1cc(-c2ccccc2Cl)oc2c(NS(=O)(=O)c3cc(Cl)cc(Cl)c3O)ccc(O)c12	-1	-13	98*	1	-2	83*	43*
COc1ccc(C(=O)/C=C/c2cn(CC(O)CN3CCN(C)CC3)c3ccccc23)cc1OC (stereo unspecified)	2	-2	50*	9	1	25	·
CSc1cccc(NC(=O)CN2C(=O)c3ccccc3S2(=O)=O)c1	-1	-7	53*	-1	-6	44*	77*
COc1ccc2nc(NC(=O)CSc3nnc(C)s3)sc2c1	6	2	80*	-23	1	-22	·
O=C1NC(=O)/C(=C\c2ccsc2)N1	-1	-9	-4	2	0	·	·
COc1ccc(Cl)cc1NC(=O)COc1ccc(S(=O)(=O)N2CCOCC2)cc1C	8	13	68*	-5	7	18	·
CCOc1cc(-c2cc(-c3ccc(N)cc3)nc(N)c2C#N)ccc1O	2	9	51*	7	11	26	124*
Cc1ccc(C2=NN(C(=O)CSc3nc4ncc(Cl)cc4[nH]3)C(c3ccco3)C2)cc1 (stereo unspecified)	2	-4	-13	11	0	·	·
Nc1nn(-c2ccccc2)c(N)c1N=Nc1ccc2c(c1)OCO2	2	-33	-124	2	1	·	·
CCOc1cc(/C=N/NC(=O)C(=O)NCc2ccc3c(c2)OCO3)ccc1OCC(=O)N1CCOCC1	-1	-13	8	-5	-4	·	·
O=c1[nH]n(-c2cccc3cccnc23)c(=O)c2ccccc12	1	-3	2	3	2	·	·
COc1ccc(-c2csc(NC(=S)NC(=O)c3cc4ccccc4o3)n2)cc1Br	1	-10	-4	9	0	·	·
COc1cc(F)cc(-c2ccc3c(c2)c(-c2cccs2)c(-c2cc(OC)cc(OC)c2)n3C)c1	-1	-2	54*	18	6	55*	57*
CC(C)c1nc(SCC(=O)Nc2ccc3c(c2)OCO3)n[nH]1	-2	-11	-21	6	3	·	·
Cc1ccnc(N2CCC(C(=O)Nc3ccc4c(c3)OCCO4)CC2)n1	0	-3	-10	5	2	·	·
O=C(O)c1cccc(Nc2ncnc3ccc(Br)cc23)c1	0	21	-17	0	0	·	·
COc1cc(CNCc2ccccc2)cc(Cl)c1OC	0	9	17	-8	-2	·	·
CCN(CC)S(=O)(=O)c1ccc(C2=NOC3(C2)N(C)c2ccccc2C3(C)C)cc1 (stereo unspecified)	0	11	72*	19	0	69*	79*
Cc1ccn2c(NCc3ccccc3)c(-c3cccc(SC4CCCCC4)c3)nc2c1	1	16	58*	28	0	-2	·
COc1ccc(-c2ccc3oc(-c4ccc(OC)cc4)c(C#CC4(O)CCCCC4)c3c2)cc1	0	0	70*	15	-2	32	·
Cc1c(C)c2cc(Cl)c(OCC(=O)NC3CC(C)(C)NC(C)(C)C3)cc2oc1=O	1	7	6	-6	-4	·	·
N/C(=N\c1nc2ccccc2o1)NC(=O)c1ccc(F)cc1	2	-7	67*	0	2	8	·
COC(=O)/C(=C\Nc1ccc(Cl)c2ccccc12)c1ncc(C(F)(F)F)cc1Cl	2	0	59*	-4	-2	4	·
SMILES	CHOP UPR activ	UBC13 polyUb	Mdm2-MdmX inh	Apaf1 inhib	XBP1 UPR activ	Mdm2-MdmX conf	Full FLuc ctr
CCOC(=O)c1nnc(-c2ccccc2)nc1NCc1ccc(Cl)cc1	-2	-8	17	21	2	·	·
O=C(NCc1nc(-c2ccc(C(F)(F)F)cc2)no1)Nc1cc(Cl)cc(Cl)c1	2	-15	93*	8	1	81*	45*
COc1ccc2cc3c(N)nn(C(=O)Cc4ccc(Cl)cc4)c3nc2c1	1	-1	73*	-10	-2	59*	48*
O=C(Nc1ccc(S(=O)(=O)N2CCCCCC2)cc1)c1[nH]ncc1[N+](=O)[O-]	6	-19	52*	3	0	36	·
O=C(CCCN1C(=O)c2cccc3cccc(c23)C1=O)NCc1cccs1	1	15	48	-1	-2	·	·
Cc1nn(-c2ccc(F)cc2)c2c1cc(C#N)c1nc3ccccc3n12	-2	13	29	-3	2	·	·
CCCC1=Nc2cc(C(=O)NCCCOC(C)C)ccc2Sc2ccccc21	-1	-2	50*	25	9	66*	71*
O=C(NCC1CC1)c1cc(-c2ccccc2)nn1CC1CC(c2cccc([N+](=O)[O-])c2)=NO1 (stereo unspecified)	-1	3	0	7	-5	·	·
Cc1nc2cc(N3CCCCC3)c(NC(=O)c3ccncc3)cc2c(=O)n1Cc1ccc(Cl)cc1	22	-8	89*	11	9	-3	·
N=C1C(c2ccccc2)=C(O)CN1c1cccc(S(=O)(=O)N2CCOCC2)c1	-1	6	17	-6	-1	·	·
CC(=O)Nc1ccc(NC(=O)c2ccc(NC(=O)c3ccccc3)cc2)cc1	0	-3	62*	-9	-1	17	·
CC(C)c1ccc(C(N)=S)cc1	-1	8	8	6	2	·	·
C#CCOCCOCCOCCNc1nc(N2CCN(C(=O)CCCCCCCCCCNC(=O)[C@H](CO)n3cc(CCCSC)nn3)CC2)nc(N2CCN(C(=O)CCCCCCCCCCNC(=O)[C@H](CCCCN)n3cc(C[C@@H](C)CC)nn3)CC2)n1	14	118*	100*	68*	17	57*	27
CC1(C)SC(=S)N(/N=C/c2ccc(O)cc2)C1N(O)C(=O)Nc1ccc([N+](=O)[O-])cc1 (stereo unspecified)	-2	-6	18	16	7	·	·
O=C(Nc1cccnc1)c1cn(-c2ccccc2)nc1-c1cccs1	4	19	14	-11	1	·	·
CN(C)S(=O)(=O)c1ccc(NC(=O)c2cc(-c3cccs3)nc3ccccc23)cc1	6	0	64*	16	0	62*	53*
COc1ccccc1CNC(=O)CNC(=O)c1sc2ccccc2c1Cl	0	-1	3	18	-8	·	·
O=C1c2ccc(-c3ccc4c(c3)C(=O)N(CCO)C4=O)cc2C(=O)N1CCO	0	4	25	2	-1	·	·
